Experimental data as given in ChEMBL document CHEMBL1143287, “Quinazolin-2-ylamino-quinazolin-4-ols as novel non-nucleoside inhibitors of bacterial DNA polymerase III” (Bioorg Med Chem Lett, 2009).
Values after ≈ are worked out from the molar mass of the structure shown. Active and inactive are the calls of the source. The calls are words filed in the database; no cut-off is given here.

Tests used:
[1] = (§1) Inhibition of Streptococcus pyogenes DNA polymerase 3
Procedure, shortened: (§2)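 S. pyogenes DNA polymerase III holoenzyme system reconstituted in 96- or 384-well format; inhibition read as prevention of duplex DNA formation, detected by fluorescence.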

Staphylococcus aureus [2] = test: Antibacterial activity against Staphylococcus aureus ATCC 29213 by broth microdilution assay in presence of 50% human serum; format: functional
[3] = Inhibition of mammalian DNA polymerase […] delta
Staphylococcus aureus [4] = test: Antibacterial activity against Staphylococcus aureus infected in mouse assessed as protection against bacterial infection at 25 mg/kg, ip administered as single dose measured 1 hr postinjection; format: functional; conditions: route intraperitoneal
Staphylococcus aureus [5] = test: Antibacterial activity against Staphylococcus aureus ATCC 29213 by broth microdilution assay; format: functional
Streptococcus pneumoniae = test: Antibacterial activity against Streptococcus pneumoniae ATCC 49619 by broth microdilution assay; format: functional
Streptococcus pyogenes = test: as §1; procedure, shortened: as §2

Row | SMILES | IC50 [1] | MIC (Staphylococcus aureus [2]) | IC50 [3] | also measured
1 | COc1ccc2c(O)nc(Nc3nc(C)c4cc(OC)ccc4n3)nc2c1 | 3800 nM | 2 µg/mL | 1800 nM | –
2 | COc1ccc2nc(Nc3nc(O)c4c(Cl)cccc4n3)nc(C)c2c1 | 560 nM | 1 µg/mL | 900 nM | –
3 | COc1ccc2nc(Nc3nc(O)c4ccc(N)cc4n3)nc(C)c2c1 | 4700 nM | 1 µg/mL | 4900 nM | –
4 | COc1ccc2nc(Nc3nc(O)c4ccc(C)cc4n3)nc(C)c2c1 | 3700 nM | 1 µg/mL | 2000 nM | Activity (Staphylococcus aureus [4]): 50%
5 | COc1ccc2nc(Nc3nc(O)c4ccccc4n3)nc(C)c2c1 | 4800 nM | – | – | MIC (Staphylococcus aureus [5]): 0.5 µg/mL (≈ 1.5 µM); MIC (Streptococcus pneumoniae): 0.25 µg/mL (≈ 0.75 µM)
6 | CNc1ccc2c(O)nc(Nc3nc(C)c4cc(OC)ccc4n3)nc2c1 | 500 nM | 1 µg/mL | 200 nM | –
7 | COc1ccc2nc(Nc3nc(O)c4ccc(N(C)C)cc4n3)nc(C)c2c1 | 400 nM | 2 µg/mL | 400 nM | –
8 | COc1ccc2nc(Nc3nc(O)c4cc(C)ccc4n3)nc(C)c2c1 | 2800 nM | 2 µg/mL | 1700 nM | –
9 | COc1ccc2nc(Nc3nc(O)c4ccc(F)cc4n3)nc(C)c2c1 | 77800 nM | 64 µg/mL | 1900 nM | –
10 | COc1cccc2c(C)nc(Nc3nc(O)c4ccccc4n3)nc12 | 3100 nM | – | – | MIC (Staphylococcus aureus [5]): 0.5 µg/mL (≈ 1.5 µM); MIC (Streptococcus pneumoniae): 0.25 µg/mL (≈ 0.75 µM)
11 | Cc1ccc2nc(Nc3nc(O)c4ccccc4n3)nc(C)c2c1 | 209000 nM | – | – | MIC (Staphylococcus aureus [5]): 32 µg/mL (≈ 101 µM); MIC (Streptococcus pneumoniae): 16 µg/mL (≈ 50.4 µM)
12 | COc1ccc2nc(Nc3nc(O)c4cc([N+](=O)[O-])ccc4n3)nc(C)c2c1 | 8700 nM | – | 14900 nM | –
13 | COc1ccc2nc(Nc3nc(O)c4ccc([N+](=O)[O-])cc4n3)nc(C)c2c1 | > 100000 nM | 64 µg/mL | 400 nM | –
14 | COc1ccc2nc(Nc3nc(O)c4ccc(NC(C)=O)cc4n3)nc(C)c2c1 | 5500 nM | – | 5000 nM | –
15 | COc1ccc2nc(Nc3nc(O)c4c(OC)cccc4n3)nc(C)c2c1 | 600 nM | 2 µg/mL | 1000 nM | –
16 | CCNc1ccc2c(O)nc(Nc3nc(C)c4cc(OC)ccc4n3)nc2c1 | 400 nM | 1 µg/mL | 400 nM | –
17 | COc1ccc2c(C)nc(Nc3nc(O)c4ccccc4n3)nc2c1 | 70000 nM | – | – | MIC (Staphylococcus aureus [5]): 32 µg/mL (≈ 96 µM); MIC (Streptococcus pneumoniae): 32 µg/mL (≈ 96 µM)
18 | COc1cc2nc(Nc3nc(O)c4ccccc4n3)nc(C)c2cc1OC | 2000 nM | – | – | MIC (Staphylococcus aureus [5]): 4 µg/mL (≈ 11 µM); MIC (Streptococcus pneumoniae): 1 µg/mL (≈ 2.75 µM)
19 | COc1cc2nc(Nc3nc(OC)c4ccccc4n3)nc(C)c2cc1OC | – | – | – | Activity (Streptococcus pyogenes): inactive
20 | COc1cc2nc(N(C)c3nc(OC)c4ccccc4n3)nc(C)c2cc1OC | – | – | – | Activity (Streptococcus pyogenes): inactive
21 | Cc1cc2nc(Nc3nc(O)c4ccccc4n3)nc(C)c2cc1C | 27100 nM | – | – | MIC (Staphylococcus aureus [5]): > 64 µg/mL; MIC (Streptococcus pneumoniae): 1 µg/mL (≈ 3.02 µM)
22 | COc1ccc2nc(Nc3nc(O)c4c(C)cccc4n3)nc(C)c2c1 | 700 nM | 2 µg/mL | 1200 nM | –
23 | COc1ccc2nc(Nc3nc(O)c4ccc(Cl)cc4n3)nc(C)c2c1 | > 100000 nM | – | – | Activity (Staphylococcus aureus [2]): inactive; Activity [3]: inactive
24 | COc1ccc2nc(Nc3nc(O)c4cccc(OC)c4n3)nc(C)c2c1 | > 100000 nM | 2 µg/mL | – | Activity [3]: inactive
